Results published in the array DNA melting data of Ke et al. (doi:10.1101/2024.01.08.574731).

What was measured:
[1] = melting temperature; fluorescence melt of hairpins on a sequencing array, two-state fit, raised by 9.35 °C to match UV melts; settings: sodium 0.088 M
Procedure, shortened: (§1)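 In 50 mM Na-HEPES pH 8.0 containing 25 mM NaCl, hairpins from the library on a sequenced MiSeq flow cell were imaged for Cy3 fluorescence at 2.5 °C steps up to 60 °C, with Cy3 and quencher oligos annealed. After normalisation to pre-quench Cy3 and to control constructs, two-state fits with bootstrapping gave melting temperature and folding enthalpy. Four replicates were combined by inverse-variance weighting, and fitted temperatures were shifted up by 9.35 °C to match UV melts.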

[2] = folding enthalpy; higher = less favourable; fluorescence melt of hairpins on a sequencing array, two-state fit; settings: sodium 0.088 M
Procedure, shortened: as §1

Sequence | Tm [1] | folding enthalpy [2]
CGTCACCGGAAACGGACG (((..(((....)))))) | 36.4 °C | -21.6 kcal/mol
CGTCCACGGAAACGTACG (((..(((....)))))) | 28.5 °C | -15.7 kcal/mol
CGTCCGGAAACGGATACG ((((((....)))..))) | 40 °C | -18.1 kcal/mol
CGTCCGGAAACGGGCACG ((((((....)))..))) | 38.9 °C | -12.4 kcal/mol
CGTCCGGAAACGGGTACG ((((((....)))..))) | 42.4 °C | -25 kcal/mol
CGTCCGGAAACGGTAACG ((((((....)))..))) | 37.8 °C | -25.1 kcal/mol
CGTCGACGGAAACGTACG (((..(((....)))))) | 38.1 °C | -20.2 kcal/mol
CGTGCGGAAACGCCACG ((((((....))).))) | 53.8 °C | -25.4 kcal/mol
CGTGCGGAAACGCCTACG ((((((....)))..))) | 39.1 °C | -15.3 kcal/mol
CGTGCGGAAACGCTTACG ((((((....)))..))) | 38.4 °C | -22.6 kcal/mol
CGTGGACGGAAACGTACG (((..(((....)))))) | 36.6 °C | -20.3 kcal/mol
CGTGGCGGAAACGCACG (((.(((....)))))) | 53.7 °C | -26.5 kcal/mol
CGTGTCGGAAACGAAACG (((.(((....))).))) | 47.1 °C | -35.6 kcal/mol
CGTGTCGGAAACGAACG (((.(((....)))))) | 37.7 °C | -24.3 kcal/mol
CGTGTTCGGAAACGAACG (((..(((....)))))) | 42.1 °C | -8.25 kcal/mol
CGTTAGCGGAAACGCACG (((..(((....)))))) | 39.8 °C | -18.1 kcal/mol
CGTTCACGGAAACGTACG (((..(((....)))))) | 39 °C | -15.2 kcal/mol
CGTTCGGAAACGAAAACG ((((((....)))..))) | 34.9 °C | -24.8 kcal/mol
CGTTCGGAAACGAAGACG ((((((....)))..))) | 34.9 °C | -26.2 kcal/mol
CGTTCGGAAACGACCACG ((((((....)))..))) | 27.3 °C | -8.89 kcal/mol
CGTTCGGAAACGAGAACG ((((((....)))..))) | 41.2 °C | -27.9 kcal/mol
CGTTCGGAAACGAGGACG ((((((....)))..))) | 34.7 °C | -14.1 kcal/mol
CGTTGCGGAAACGCGACG (((.(((....))).))) | 67.4 °C | -30.5 kcal/mol

Sequence | Tm [1] | folding enthalpy [2]
CGTTGGCGGAAACGCACG (((..(((....)))))) | 41.1 °C | -14.6 kcal/mol
CGTTTCGGAAACGACACG (((.(((....))).))) | 44.8 °C | -29.6 kcal/mol
CGTTTGCGGAAACGCACG (((..(((....)))))) | 39.8 °C | -10.4 kcal/mol
CTAGCGAAAGCTAG (((((....))))) | 63.2 °C | -19 kcal/mol
CTCGAGAAATCGAG (((((....))))) | 47.9 °C | -21.2 kcal/mol
CTCGTGAAAACGAG (((((....))))) | 53.5 °C | -21.4 kcal/mol
CTCTGGAAACAGAG (((((....))))) | 46.4 °C | -19.9 kcal/mol
CTCTTGAAAAAGAG (((((....))))) | 36.2 °C | -10.4 kcal/mol
CTGAAGAAATTCAG (((((....))))) | 33.4 °C | -12.5 kcal/mol
CTGACGAAAGTCAG (((((....))))) | 65 °C | -29 kcal/mol
CTGGTGAAAACCAG (((((....))))) | 52.8 °C | -20.3 kcal/mol
CTGTAGAAATACAG (((((....))))) | 39.4 °C | -14.5 kcal/mol
CTTGTGAAAACAAG (((((....))))) | 45.2 °C | -23.1 kcal/mol
GAAAAAGAAATTTTTC ((((((....)))))) | 28.1 °C | -14.6 kcal/mol
GAAAACCGAAAGGTGTTC (((.(((....))).))) | 44.9 °C | -19.9 kcal/mol
GAAAACCGAAAGGTTTC (((.(((....)))))) | 44.2 °C | -15.9 kcal/mol
GAAAACGAAAGTTTGTTC ((((((....)))..))) | 28.4 °C | -13.5 kcal/mol
GAAAACGGAAACGCTTTC ((((.((....)).)))) | 34.8 °C | -32.4 kcal/mol
GAAAAGCGAAAGCTGTTC (((.(((....))).))) | 44.9 °C | -18 kcal/mol
GAAAAGGGAAACCCTTTC ((((.((....)).)))) | 32.6 °C | -17 kcal/mol
GAAAATACGAAAGTATTC (((..(((....)))))) | 27.7 °C | -13.7 kcal/mol
GAAACACGAAAGTGATTC (((.(((....))).))) | 45.5 °C | -29.6 kcal/mol
GAAACAGGAAACTGCTTC (((.(((....))).))) | 31.6 °C | -21.9 kcal/mol

Sequence | Tm [1] | folding enthalpy [2]
GAAACCCGAAAGGGTTC (((.(((....)))))) | 51.5 °C | -10.2 kcal/mol
GAAACCGAAAGGTCTTTC ((((((....)))..))) | 32.3 °C | -14 kcal/mol
GAAACCGAAAGGTGATTC ((((((....)))..))) | 41.6 °C | -22.4 kcal/mol
GAAACCGAAAGGTTGTTC ((((((....)))..))) | 36.8 °C | -13.7 kcal/mol
GAAACCGAAAGGTTTC ((((((....)))))) | 67.1 °C | -29.4 kcal/mol
GAAACCGGAAACGGCTTC (((.(((....))).))) | 42 °C | -23.6 kcal/mol
GAAACGAAAGTTTC (((((....))))) | 53.4 °C | -29.1 kcal/mol
GAAACTGGAAACAGTCTC ((.((((....)))).)) | 28 °C | -15.5 kcal/mol
GAAAGAGAAATCTTTC ((((((....)))))) | 36.8 °C | -18.2 kcal/mol
GAAAGAGGAAACTCTTTC (((((((....))))))) | 51.2 °C | -37.8 kcal/mol
GAAAGCCGAAAGGCGTTC (((.(((....))).))) | 52.3 °C | -12.3 kcal/mol
GAAAGCGAAAGCTCCTTC ((((((....)))..))) | 31.4 °C | -10.2 kcal/mol
GAAAGCGAAAGCTCGTTC ((((((....)))..))) | 25.9 °C | -9.57 kcal/mol
GAAAGCGAAAGCTCTTC ((((((....))).))) | 44.3 °C | -17.9 kcal/mol
GAAAGCGAAAGCTGGTTC ((((((....)))..))) | 29.3 °C | -9.59 kcal/mol
GAAAGCGGAAACGCTTCC (.(((((....))))).) | 41.4 °C | -12.3 kcal/mol
GAAAGCGGAAACGCTTTC (((((((....))))))) | 65.5 °C | -41 kcal/mol
GAAAGGACGAAAGTCTTC (((..(((....)))))) | 24.9 °C | -11.8 kcal/mol
GAAAGGCGAAAGCCTTC (((.(((....)))))) | 49.6 °C | -10.4 kcal/mol
GAAATCGGAAACGATTTC (((((((....))))))) | 59.5 °C | -42.9 kcal/mol
GAAATGGGAAACCATTCC (.(((((....))))).) | 31 °C | -14.8 kcal/mol
GAAATTGGAAACGATTTC (((((.(....).))))) | 37.6 °C | -30.1 kcal/mol
GAACAAGGAAACTTGCTC ((.((((....)))).)) | 29.4 °C | -19.4 kcal/mol

Sequence | Tm [1] | folding enthalpy [2]
GAACACCCGAAAGGGTTC (((..(((....)))))) | 30.7 °C | -8.81 kcal/mol
GAACACCGAAAGGTATTC (((.(((....))).))) | 37.8 °C | -25 kcal/mol
GAACACGAAAGTGAATTC ((((((....)))..))) | 25.1 °C | -13.3 kcal/mol
GAACACGAAAGTGGCTTC ((((((....)))..))) | 45.4 °C | -23 kcal/mol
GAACACGGAAACGCGTTC ((((.((....)).)))) | 48.1 °C | -35.8 kcal/mol
GAACACGGAAACGTATTC (((.(((....))).))) | 33 °C | -22.6 kcal/mol
GAACACGGAAACGTGTTC (((((((....))))))) | 67.5 °C | -38.1 kcal/mol
GAACAGGGAAACCCGTTC ((((.((....)).)))) | 41.8 °C | -24.4 kcal/mol
GAACAGGGAAACCTGCTC ((.((((....)))).)) | 37.1 °C | -18.8 kcal/mol
GAACAGGGAAACCTGTTC (((((((....))))))) | 59.4 °C | -37.8 kcal/mol
GAACATGAAAATGTTC ((((((....)))))) | 52 °C | -28.9 kcal/mol
GAACCACCGAAAGGTTTC (((..(((....)))))) | 22.3 °C | -9.16 kcal/mol
GAACCAGGAAACTGGCTC ((.((((....)))).)) | 39.6 °C | -21.8 kcal/mol
GAACCCCGAAAGGGATTC (((.(((....))).))) | 46 °C | -28.5 kcal/mol
GAACCCCGAAAGGGCTTC (((.(((....))).))) | 34.3 °C | -15.3 kcal/mol
GAACCCGAAAGGGTTTC ((((((....))).))) | 56.9 °C | -12.1 kcal/mol
GAACCCGAAAGGGTTTTC ((((((....)))..))) | 55.9 °C | -13.4 kcal/mol
GAACCCGGAAACGAGTTC ((((.((....)).)))) | 40.8 °C | -27.2 kcal/mol
GAACCCGGAAACGGATTC (((.(((....))).))) | 41.5 °C | -21 kcal/mol
GAACCGCGAAAGCGCTTC (((.(((....))).))) | 35.1 °C | -10.6 kcal/mol
GAACCGGAAACGGTTC ((((((....)))))) | 67.4 °C | -33 kcal/mol
GAACCGGGAAACTGGTTC (((((.(....).))))) | 51.4 °C | -41.7 kcal/mol
GAACCTGGAAACAGGCTC ((.((((....)))).)) | 40 °C | -18.9 kcal/mol
